Data on eight compounds can be found in ChEMBL document CHEMBL3232756, “Synthesis and biological evaluation of N-dehydrodipeptidyl-N,N'-dicyclohexylurea analogs” (Eur J Med Chem, 2014).

The test system of data set [1] is Mus musculus. In words: Acute toxicity in Swiss albino mouse assessed as mortality up to 1500 mg/kg, po. The following applies: in vivo. The arrangement: dose 1500 mg/kg, route oral. In kind it is organism-based. A digest of the protocol: (§1)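 Swiss albino mice (6–8 weeks, 25–30 g) were dosed orally at 500, 1000 or 1500 mg/kg, following OECD guidelines. Body weight, food and water intake, behavioural patterns and mortality were recorded and compared with a control group.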

Data set [2] concerns Mus musculus. In words: Acute toxicity in Swiss albino mouse assessed as gross behavioral changes up to 1500 mg/kg, po. In kind it is organism-based. Particulars: in vivo. The arrangement: dose 1500 mg/kg, route oral. A digest of the protocol:
as §1

The next data set relates to Rattus norvegicus. As to the kind of experiment: Antiinflammatory activity in Wister rat assessed as inhibition of carrageenan-induced paw edema at 100 mg/kg, po administered 1 hr before carrageenan challenge measured after 3 hrs by plethysmograph analysis. Format: functional. A digest of the protocol: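 Rats of either sex, 150–220 g, food withheld 4 h. Compound or diclofenac sodium 100 mg/kg p.o., or 0.5% sodium CMC at 10 ml/kg as vehicle control, given 1 h before 0.05 ml of 1% carrageenan subplantar into the right hind paw. Paw volume read by water-displacement plethysmograph at 0, 30, 60, 120 and 180 min. % edema inhibition = 100(1−Vt/Vc); n=5, control n=6; ANOVA/Dunnett.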
In general terms: Carrageenan injected into the paw causes an acute inflammation.

For data set [3], the system named is Mus musculus. In words: Analgesic activity in Swiss albino mouse assessed as inhibition of acetic acid-induced writhing response at 100 mg/kg, po administered 1 hr before acetic acid challenge after 5 mins. Format: functional.
A further data set concerns Bacillus subtilis. As to the kind of experiment: Antimicrobial activity against Bacillus subtilis MTCC 441 at 0.02 ml of 1 mg/ml after 24 hrs by cup plate method. The following applies: MTCC 441, 24 h, read-out: DIZ. Format: functional. A digest of the protocol:
(§2)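 Cup-plate diffusion on Mueller-Hinton/nutrient agar swab-streaked with suspension, 6 mm cups bored. Each compound at 1 mg/ml in DMSO, 0.02 ml per cup; DMSO as solvent control. Amoxicillin for bacteria and fluconazole for fungi at 200 and 500 respectively as references. Incubation 37 °C for 24 h. Inhibition zone diameter in mm, triplicate, mean ± SD.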

The subject of a further data set is Staphylococcus aureus. As to the kind of experiment: Antimicrobial activity against Staphylococcus aureus MTCC 96 at 0.02 ml of 1 mg/ml after 24 hrs by cup plate method. In kind it is functional. The following applies: MTCC 96, 24 h, read-out: DIZ. A digest of the protocol: as §2
The next data set concerns Pseudomonas aeruginosa. As to the kind of experiment: Antimicrobial activity against Pseudomonas aeruginosa MTCC 1688 at 0.02 ml of 1 mg/ml after 24 hrs by cup plate method. In kind it is functional. The following applies: MTCC 1688, 24 h, read-out: DIZ. The gist of the method:
as §2

For a further data set, the system named is Escherichia coli. As to the kind of experiment: Antimicrobial activity against Escherichia coli ESS 2231 at 0.02 ml of 1 mg/ml after 24 hrs by cup plate method. Particulars: ESS 2231, 24 h, read-out: DIZ. In kind it is functional. The gist of the method:
as §2

The next data set relates to Aspergillus niger. In words: Antimicrobial activity against Aspergillus niger MTCC 292 at 0.02 ml of 1 mg/ml after 24 hrs by cup plate method. Format: functional. The following applies: MTCC 292, 24 h, read-out: DIZ. A digest of the protocol:
as §2

The next data set concerns Candida albicans. In words: Antimicrobial activity against Candida albicans MTCC 227 at 0.02 ml of 1 mg/ml after 24 hrs by cup plate method. Particulars: MTCC 227, 24 h, read-out: DIZ. In kind it is functional. A digest of the protocol:
as §2

The test system of data set [4] is Radical scavenging activity. In words: Antioxidant activity assessed as DPPH radical scavenging activity after 20 to 30 mins. Format: functional. A digest of the protocol: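 Test solution (2 ml at 25, 50, 75, 100, 125) mixed with 2 ml ethanolic DPPH, held in the dark at ambient temperature 20–30 min, then A517 read against an ethanol blank. Tocopherol used as standard. % scavenging = (Acontrol−Atest)/Acontrol×100, run in triplicate. IC50 read graphically from the % scavenging versus concentration plot.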
Background: Loss of DPPH colour is used to gauge radical scavenging.

A short description of data set [5]: Antioxidant activity assessed as hydroxyl radical scavenging activity after 15 mins. Format: functional. The gist of the method: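 Deoxyribose degradation mix: 2-deoxy-2-ribose 2.8 mM, KH2PO4–KOH 20 mM pH 7.4, FeCl3, EDTA, H2O2 1.0 mM, ascorbic acid, plus compound in methanol. Incubated 1 h at 37 °C. A 0.5 ml aliquot taken with 1 ml 2.8% TCA and 1 ml 1% TBA, heated 90 °C for 15 min, cooled, A532 read. % inhibition against blank.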

The subject of a further data set is Brain. In words: Antioxidant activity against lipid peroxidation in Wister rat brain homogenates assessed as thiobarbituric acid reactive substance formation after 30 mins by spectrophotometer analysis. Format: functional, tissue-based. The following applies: 0.5 h. The gist of the method: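 Whole brain minus cerebellum from overnight-fasted rats of either sex, 200–220 g. Homogenized 10% w/v in 0.15 M KCl and spun at 800 rpm for 10 min. Reaction incubated 37 °C for 30 min, then TBA:TCA (1:1) and BHT added, heated 80 °C for 20 min, cooled, centrifuged, A532 read.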

Data set [6] can be described thus: Antioxidant activity assessed as trolox equivalents of cupric reducing antioxidant capacity after 30 mins. Format: functional. A digest of the protocol:
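Mix of 1 ml CuCl2 (10 mM), 1 ml ethanolic neocuproine (7.5 mM), 1 ml ammonium acetate buffer (pH 7.0, 1 M), 1 ml compound or standard solution and 0.1 ml water, total 4.1 ml. A450 read after 30 min against reagent blank. TEAC = ε test/ε Trolox.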

Consider `COc1ccc(/C=C(/NC(=O)c2ccccc2)C(=O)NC(CS)C(=O)N(C(=O)NC2CCCCC2)C2CCCCC2)cc1` (stereo not given), for which the Activity entry with Mus musculus [1] and in the data set with Mus musculus [2] was “Non-toxic” in each case. Further, the results for the inhibition in vivo at 100 mg/kg in the data set with Rattus norvegicus and in the data set on Mus musculus [3] were 31.5% and 36%, respectively. Also, the zone of inhibition at 1000 µg/mL with Bacillus subtilis was 20.1 mm; in the data set with Staphylococcus aureus, 19.2 mm; in the data set on Pseudomonas aeruginosa, 17.7 mm; in the data set with Escherichia coli, 16.4 mm; with Aspergillus niger, 20.3 mm; in the data set with Candida albicans, 19.8 mm. Also, the IC50 was 88.7 µM in data set [4], 97.2 µM in data set [5] and 127 µM in the data set on Brain. The TEAC (Trolox equivalents) in data set [6] was found to be 2.91.
As to `Cc1ccc(/C=C(/NC(=O)c2ccccc2)C(=O)NCC(=O)N(C(=O)NC2CCCCC2)C2CCCCC2)cc1`, the Activity result in the data set on Mus musculus [1] and in the data set with Mus musculus [2] was “Non-toxic” throughout. Besides, the inhibition in vivo at 100 mg/kg in the data set with Rattus norvegicus came out at 23.9%; in the data set with Mus musculus [3], 48.8%. The zone of inhibition at 1000 µg/mL was 13.2 mm with Bacillus subtilis; 15.5 mm in the data set with Staphylococcus aureus; 17.6 mm with Pseudomonas aeruginosa; 13.3 mm in the data set with Escherichia coli; 14.5 mm with Aspergillus niger; 13.4 mm in the data set on Candida albicans. Besides, the half-maximal inhibitory concentration (IC50) in data set [4] came to 71.9 µM; in data set [5], 101 µM; in the data set on Brain it was 127 µM. Moreover, in data set [6], the TEAC (Trolox equivalents) was 1.24.
On to `O=C(NCC(=O)N(C(=O)NC1CCCCC1)C1CCCCC1)/C(=C\c1ccc(Cl)cc1)NC(=O)c1ccccc1`, for which the Activity result in the data set on Mus musculus [1] and in the data set on Mus musculus [2] was “Non-toxic” each time. For the same compound, the values for the inhibition in vivo at 100 mg/kg in the data set with Rattus norvegicus and in the data set with Mus musculus [3] were 15.2% and 27.6%, respectively. Further, the zone of inhibition at 1000 µg/mL in the data set with Bacillus subtilis was found to be 13.5 mm; in the data set on Staphylococcus aureus, 11.8 mm; with Pseudomonas aeruginosa it was 9.2 mm; in the data set with Escherichia coli it was 16.3 mm; in the data set on Aspergillus niger, 13.5 mm; with Candida albicans it was 12.7 mm. The IC50 was determined as 83.7 µM in data set [4], 83.7 µM in data set [5] and 96.8 µM in the data set with Brain. Also, the TEAC (Trolox equivalents) in data set [6] stood at 0.93.
Regarding `Cc1cc(C(C)(C)C)c(O)c(C(C)(C)C)c1` [BUTYLATED HYDROXYTOLUENE], the half-inhibitory concentration (IC50) with Brain worked out at 57.8 µM.
Turning to `O=C1O[C@H]([C@@H](O)CO)C(O)=C1O` [ASCORBIC ACID], the IC50 in data set [5] stood at 49.9 µM. Also, the TEAC (Trolox equivalents) in [6] is 2.63.
For the compound `COc1cc(/C=C(/NC(=O)c2ccccc2)C(=O)NC(CS)C(=O)N(C(=O)NC2CCCCC2)C2CCCCC2)ccc1O` (stereo not given), the Activity result in the data set on Mus musculus [1] and in the data set with Mus musculus [2] was “Non-toxic” throughout. Moreover, the inhibition in vivo at 100 mg/kg in the data set with Rattus norvegicus is 38.4%; in the data set with Mus musculus [3], 48%. For the same compound, the zone of inhibition at 1000 µg/mL in the data set on Bacillus subtilis was 20.2 mm; with Staphylococcus aureus it was 22.1 mm; in the data set on Pseudomonas aeruginosa, 20.8 mm; in the data set on Escherichia coli, 24.6 mm; with Aspergillus niger, 19.3 mm; with Candida albicans, 20.4 mm. For the same compound, the IC50 in data set [5] amounted to 92.8 µM; in the data set with Brain it was 81.6 µM. Moreover, the TEAC (Trolox equivalents) in data set [6] was found to be 3.6.
Turning to `O=C(O)Cc1ccccc1Nc1c(Cl)cccc1Cl` [DICLOFENAC SODIUM], the inhibition in vivo at 100 mg/kg in the data set with Rattus norvegicus is 66.8%.
Take `CC(=O)Oc1ccccc1C(=O)O` [ASPIRIN]: in the data set with Mus musculus [3], the inhibition in vivo at 100 mg/kg was found to be 63.1%.

What is called inhibition in vivo is how much of the control response was suppressed. What is called IC50 is the point on the concentration scale where inhibition reaches its midpoint.
